The source of these data is paper PMC3195516 (Synthesis, 2010).

For experiment [1], the system named is L1210 cells. The experiment in a line: L1210 cell growth inhibition. The format is cell-based, Murine. The procedure, abridged: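 L1210 cells were kept in logarithmic-phase suspension in RPMI-1640 with 10% fetal bovine serum, 2% HEPES-MOPS buffer, 1 mM L-glutamine and 1 mM aminoguanidine at 37 °C under 5% CO₂. Cultures at 0.5–1.0 × 10⁵ cells/mL were treated, reseeded and incubated, then counted. IC50 is the concentration that reduces growth to 50% of control after the set exposure.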

Experiment [2] concerns L1210 cells. The note with it: cultured L1210 cells; cited from earlier work.
Where [3] appears, read: Mus musculus, L1210, 48 h, read-out: IC50 (µM) 48 h.
The mark [4] stands for this setting: Mus musculus, L1210, 96 h, read-out: IC50 (µM) 96 h.
[5] abbreviates: read-out: IC50 (µM) 48 h, L1210 cells, 48 h exposure.
[6] abbreviates: read-out: IC50 (µM) 96 h, L1210 cells, 96 h exposure.

The structures appear in SMILES notation. Read-outs that look alike come from different tables or passages of the source.

The term IC50 denotes the midpoint of a concentration-inhibition curve. For the compound `C[C@]1(C(=O)O)CSC(c2ccc(O)cc2O)=N1` [(S)-4′-(HO)-DADFT (6), (S)-2-(2,4-dihydroxyphenyl)-4,5-dihydro-4-methyl-4-thiazolecarboxylic acid], the IC50 was 19 µM in the experiment with L1210 cells [1] (setting [3]) and 20 µM in the experiment with L1210 cells [1] (setting [4]).

For `CCNCCCNCCCNCCCNCC` [DENSPM (1), reference compound], the IC50 in the experiment with L1210 cells [1] (setting [5]) was 20 µM; in the experiment with L1210 cells [1] (setting [6]), 2 µM.

Take `Cc1c(O)c(=O)ccn1C` [L1 (2), 1,2-dimethyl-3-hydroxypyridin-4-one, reference compound]: the IC50 stood at 46 µM in the experiment with L1210 cells [1] (setting [3]) and 55 µM with L1210 cells [1] (setting [4]). The “intracellular concentration of compound” value in the experiment on L1210 cells [2] is recorded as ~ 1 µM.

As for `Cc1c(O)c(=O)ccn1CCCNCCCCNCCCN` [L1-SPM-conjugate (3), 1-(12-amino-4,9-diazadodecyl)-2-methyl-3-hydroxy-4(1H)-pyridinone], the IC50 with L1210 cells [1] (setting [3]) and with L1210 cells [1] (setting [4]) was 0.2 µM throughout. Moreover, the “intracellular concentration of compound” value in the experiment on L1210 cells [2] is on record as 390 µM.

For the compound `C[C@]1(C(=O)O)CSC(c2ccc(OCCCCNCCCNCCCN)cc2O)=N1` [NSPD-(S)-4′-(HO)-DADFT (4), (S)-4,5-dihydro-2-[2-hydroxy-4-(12-amino-5,9-diazadodecyloxy)phenyl]-4-methyl-4-thiazolecarboxylic acid], the IC50 in the experiment with L1210 cells [1] (setting [3]) and in the experiment with L1210 cells [1] (setting [4]) was 40 µM in each case.

As to `CCOC(=O)[C@@]1(C)CSC(c2ccc(OC(=O)c3ccc(CNCCCNCCCN)cc3)cc2O)=N1` [NSPDBn-(S)-4′-(HO)-DADFT-EE (7), ethyl (S)-4,5-dihydro-2-[2-hydroxy-4-[4-(9-amino-2,6-diazanonyl)benzoyloxy]]-4-methyl-4-thiazolecarboxylate], the IC50 amounted to 1.8 µM with L1210 cells [1] (setting [5]) and 2.1 µM in the experiment on L1210 cells [1] (setting [6]).
